From paper PMC5480654 (Cancer Growth and Metastasis, 2017)

What was measured:
MDA-MB-231 cells [1] = type: in vivo, mouse; conditions: 15 mg/kg ip every other day
Method in brief: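 Six-week-old female NSG mice, in groups of 4, received 2 × 10^6 cells (grown in RPMI with 5% FBS) into the fourth mammary fat pad. Tumors grew for 2 weeks before stapled peptide treatment began, given intraperitoneally every other day for 5 weeks, […]. Mice were then euthanized and the dissected tumors were weighed individually.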

[2] = Tolerability in treated NSG mice; type: in vivo, mouse
MDA-MB-231 cells [3] = assay: Ki67 and CD31 staining of primary tumors; type: in vivo, mouse
breast cancer cells = assay: Cell proliferation in vitro; type: cell-based
[4] = Biodistribution of I125-labeled peptides; type: in vivo, mouse
[5] = Blood clearance of I125-labeled peptides; type: in vivo, mouse; conditions: calculated by the authors, stated in Discussion
Method in brief: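 Peptides were iodinated with I125 on iodination beads (1 bead per 50 µg peptide): I125 was preincubated with the beads for 5 min, then peptide in PBS was added for 15 to 20 min. Free label was removed on 1K-cutoff filters, and labeling efficiency was checked by TLC (85% methanol). Dosing was i.v. via the tail vein, with blood drawn from the opposite vein at 5, 30, 60 min, 3 h and 24 h (3 animals). Blood was weighed, gamma-counted and expressed as activity/g to derive half-life.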

WASF3 = conditions: in vitro; cited from earlier work

retention time in the blood system [5]: ~ 30 minutes
Substance: FAM-PEG3-LEK*TNS* LAKIIRQL (sidechain bridge or staple) [WAHM1]
weight of the tumors at conclusion of treatment (MDA-MB-231 cells [1]; 5 weeks, vs control tumors): significant reduction
number of surface tumor nodules on the lungs (MDA-MB-231 cells [1]; 5 weeks, vs vehicle control): significant reduction in the number of surface tumor nodules
dissemination of tumor cells (bioluminescence imaging) (MDA-MB-231 cells [1]; after 5 weeks, vs DMSO vehicle): significant reduction in the observed extent of dissemination of tumor cells
overall body weight at conclusion of treatment ([2]; 15 mg/kg ip every other day, 5 weeks): reduced
morbidity at the higher dose ([2]; 30 mg/kg ip every other day, after 2 weeks, dose discontinued): significant morbidity and weight loss
Ki67 staining of primary tumors (proliferation potential) (MDA-MB-231 cells [3]; WAHM1-treated vs control mice, printed as 25% vs 22%, no significant difference): 25%
number and size of microvessels in the primary tumors (anti-CD31) (MDA-MB-231 cells [3]; after 5 weeks, vs vehicle alone): significant reduction after 5 weeks in the number and size of microvessels
effect on cell proliferation (breast cancer cells): does not affect cell proliferation
tumor uptake, WAHM1 compared with WANT3-v1 ([4]; I125-labeled Tyr-N-term versions, SPECT): significantly greater than for the WANT3-v1 peptide
radioactivity per gram of tissue (gamma counting) ([4]; I125-labeled peptide, organs and tumor isolated after 72 h): significant uptake in tumors after 72 hours
phosphoactivation of WASF3 (WASF3): suppresses phosphoactivation of WASF3
